Activity calls are given as the source filed them. The rule behind the calls is not given here.
How the values were obtained:
[1] = Cytotoxicity against human PBMC assessed as cell viability at 2.5 uM by MTT assay relative to control; type: cell-based; details: PBMC (peripheral blood mononuclear cells), read-out: Activity
Procedure, shortened: (§1)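 PBMC isolated from healthy donor blood by Histopaque-1077 density gradient centrifugation. Cultured in RPMI-1640 with 20% FBS, penicillin-streptomycin and 2 mM glutamine at 37°C, 5% CO2. Exposed to increasing compound concentrations; viability of non-adherent cultures measured by MTT at 570 and 595 nm and expressed against untreated control cultures.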

[2] = tested on: T84; assay: Antiproliferative activity against human T84 cells after 3 days by sulforhodamine B assay; type: functional, cell-based; details: T84, 72 h
Procedure, shortened: (§2)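 Cells grown in DMEM with 10% heat-inactivated FBS, penicillin-streptomycin and 2 mM L-glutamine at 37°C, 5% CO2. Seeded at 5 x 10^3 cells/cm², exposed 24 h later to increasing compound concentrations for 3 days. Fixed with cold 10% TCA, stained with 0.4% SRB, dye solubilized in 10 mM Tris pH 10.5, OD read at 492 nm. IC50 taken by linear interpolation of semilog dose-response curve; seven biological replicates, mean ± SEM.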

[3] = tested on: A549; assay: Cell cycle arrest in human A549 cells assessed as reduction in accumulation at G2/M phase at IC50 after 48 hrs by propidium iodide staining based flow cytometry; type: functional
[4] = Cytotoxicity against human PBMC assessed as cell viability at 1 uM by MTT assay relative to control; type: cell-based; details: PBMC (peripheral blood mononuclear cells), read-out: Activity; procedure, shortened: as §1
[5] = tested on: PBMC; assay: Cytotoxicity against human PBMC assessed as reduction in cell viability at 10 uM by MTT assay relative to control; type: cell-based; procedure, shortened: as §1
[6] = tested on: A549; assay: Cell cycle arrest in human A549 cells assessed as accumulation at sub-G1 phase at IC50 after 48 hrs by propidium iodide staining based flow cytometry (reference value: 2.6%); type: functional
[7] = tested on: A549; assay: Induction of apoptosis in human A549 cells assessed as viable cells at IC50 after 24 hrs by Annexin-V-FITC/propidium iodide staining based flow cytometry (reference value: 83.6%); type: functional
[8] = tested on: A549; assay: Potency index, ratio of 5-fluorouracil IC50 to test compound IC50 for human A549 cells; type: functional
[9] = Cytotoxicity against human PBMC assessed as cell viability at 5 uM by MTT assay relative to control; type: cell-based; details: PBMC (peripheral blood mononuclear cells), read-out: Activity; procedure, shortened: as §1
[10] = tested on: A549; assay: Cell cycle arrest in human A549 cells assessed as accumulation at G2/M phase at IC50 after 24 hrs by propidium iodide staining based flow cytometry (reference value: 8.8%); type: functional
[11] = tested on: A549; assay: Induction of apoptosis in human A549 cells assessed as increase in Bax to Bcl2 ratio at 0.5 to 1 times IC50 after 24 hrs Western blot analysis; type: functional, cell-based
Procedure, shortened: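 A-549 seeded at 4 x 10^4 cells/cm², treated 24 h later at 0x, 0.5x or 1x IC50 for 24 h. Lysed in SDS sample buffer, proteins separated on 12% acrylamide gels and transferred to nitrocellulose. Blocked 1 h in 3% milk/1% BSA/0.5% Tween-20 in PBS. Probed overnight with mouse monoclonal anti-Bax or anti-Bcl-2, then HRP anti-mouse IgG.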

[12] = tested on: A549; assay: Cell cycle arrest in human A549 cells assessed as reduction in accumulation at G1 phase at IC50 after 48 hrs by propidium iodide staining based flow cytometry; type: functional
[13] = tested on: T84; assay: Potency index, ratio of 5-fluorouracil IC50 to test compound IC50 for human T84 cells; type: functional
[14] = tested on: MCF7; assay: Antiproliferative activity against human MCF7 cells after 3 days by sulforhodamine B assay; type: functional, cell-based; details: MCF7, 72 h; procedure, shortened: as §2
[15] = tested on: A549; assay: Cell cycle arrest in human A549 cells assessed as accumulation at G0/G1 phase at IC50 after 24 hrs by propidium iodide staining based flow cytometry (reference value: 60.6%); type: functional
[16] = tested on: A549; assay: Antiproliferative activity against human A549 cells after 3 days by sulforhodamine B assay; type: functional, cell-based; details: A549, 72 h; procedure, shortened: as §2
[17] = tested on: MCF7; assay: Potency index, ratio of 5-fluorouracil IC50 to test compound IC50 for human MCF7 cells; type: functional
[18] = tested on: A549; assay: Induction of apoptosis in human A549 cells assessed as total apoptotic cells at IC50 after 24 hrs by Annexin-V-FITC/propidium iodide staining based flow cytometry (reference value: 13.2%); type: functional
[19] = tested on: A549; assay: Cell cycle arrest in human A549 cells assessed as reduction in accumulation at S phase at IC50 after 48 hrs by propidium iodide staining based flow cytometry; type: functional
[20] = tested on: PBMC; assay: Cytotoxicity against human PBMC assessed as reduction in cell viability at 0.5 to 10 uM by MTT assay; type: cell-based
Procedure, shortened: (§3)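 PBMC isolated from healthy donor blood by density gradient centrifugation (Histopaque-1077), cultured in RPMI-1640 with 20% FBS, penicillin-streptomycin and 2 mM glutamine at 37°C, 5% CO2. Cells exposed to increasing compound concentrations for 3 days. Viability read by MTT at 570 and 595 nm and expressed versus untreated control cultures.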

[21] = tested on: PBMC; assay: Cytotoxicity against human PBMC assessed as reduction in cell viability at 0.5 uM by MTT assay relative to control; type: cell-based; procedure, shortened: as §3

Row | Compound | IC50 [2] | IC50 [14] | IC50 [16] | other results
1 | COC(=O)[C@@]1(C)CCC[C@]2(C)c3c(O)c(O)cc(C(C)C)c3CC[C@@H]12 | 1 µM | 2.8 µM | 0.6 µM | viability at 2.5 µM [1]: 81.3%; Activity [3]: Active; viability at 1 µM [4]: 86.4%; Activity [5]: 21.5%; Activity [6]: 70.1%; Activity [7]: 54.2%; Ratio IC50 [8]: 4; viability at 5 µM [9]: 87.7%; Activity [10]: 14.5%; Activity [11]: Active; Activity [12]: Active; Ratio IC50 [13]: 4; Activity [15]: 53.7%; Ratio IC50 [17]: 4; Activity [18]: 44%; Activity [19]: Active
2 | COC(=O)c1cc2c(cc1O)[C@@]1(C)CCC[C@](C)(C(=O)OC)[C@@H]1CC2 | 20.7 µM | 21.7 µM | 17.2 µM | –
3 | COC(=O)c1cc2c(cc1OC)[C@@]1(C)CCC[C@](C)(C(=O)OC)[C@@H]1CC2 | > 40 µM | > 40 µM | > 40 µM | –
4 | CC(=O)c1cc2c(cc1O)[C@@]1(C)CCC[C@](C)(CO)[C@@H]1CC2 | 7.8 µM | 9.3 µM | 4.8 µM | –
5 | COC(=O)c1cc(O)cc2c1CC[C@H]1[C@@](C)(C(=O)OC)CCC[C@]21C | > 40 µM | > 40 µM | > 40 µM | –
6 | C=C(C)c1cc(O)cc2c1CC[C@H]1[C@@](C)(C(=O)OC)CCC[C@]21C | 30.7 µM | 26.1 µM | 23.7 µM | –
7 | O=c1[nH]cc(F)c(=O)[nH]1 [FLUOROURACIL] | 3.4 µM | 7.8 µM | 7.1 µM | –
8 | COC(=O)[C@@]1(C)CCC[C@]2(C)C3=C(CC[C@@H]12)C(C(C)C)=CC(=O)C3=O | 11.4 µM | 1.1 µM | 6.8 µM | viability at 2.5 µM [1]: 64.7%; viability at 1 µM [4]: 69.2%; Activity [5]: 43.8%; Activity [20]: Toxic; viability at 5 µM [9]: 58.3%; Activity [21]: 25%
9 | COC(=O)[C@@]1(C)CCC[C@]2(C)c3cc(O)cc(C(C)C)c3CC[C@@H]12 | 30.5 µM | 28.8 µM | 18.6 µM | –
